One data set deals with Liver microsome. The experiment in a line: Stability in human liver microsomes at 1 uM after 3 to 30 mins by LC-MS/MS analysis. Format: ADME. Summed up:
(§1)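 Liver microsomes at 0.5 mg/mL (human or mouse) in 100 mM potassium phosphate, pH 7.4, with 1 μM compound, prewarmed 10 min at 37 °C. Reaction started with NADPH (10 mM) and stopped at 0, 3, 6, 9, 15 and 30 min with ice-cold methanol holding tolbutamide internal standard. Centrifuged 10 min at 4 °C; supernatant analysed by LC-MS/MS.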
Background: Liver microsomes are a subcellular fraction often used to study metabolism.

Another data set has as its system Liver. Briefly: Stability in mouse liver microsomes at 1 uM after 3 to 30 mins by LC-MS/MS analysis. Format: ADME. Summed up:
as §1

On to `O=C(NO)c1ccc2c(c1)C[C@H](Nc1nccc(-c3cccnc3)n1)CC2`, for which the Stability result in the data set with Liver microsome and in the data set on Liver was “Stable” throughout.

Values taken from ChEMBL document CHEMBL3351740, “Identification of a novel aminotetralin class of HDAC6 and HDAC8 selective inhibitors” (J Med Chem, 2014).
